Rows were chosen to be rich in hits. Some 1.9% of all compounds tested hit in one or more screens of this group.
MsrA inhibitor: inhibits bovine methionine sulfoxide reductase A; purified bovine MsrA, absorbance read-out; inhibition, % at 15.5 µM; 360,000 tested, 0.75% active; AID 651718; in the data active means inhibition above about 4.5%
Glyco luc inh: blocks N-linked glycosylation in D54 reporter cells; AID 588692; reporter increase, % at 12.5 µM; D54 ERlucT glycosylation luciferase reporter, 24 h; percent of 100 nM tunicamycin response; 360,000 tested, 0.23% active;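 active means mean luciferase reporter signal, scaled so untreated is 0 and the glycosylation-blocking control 100, at or above a set limit in every replicate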;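 further: luciferase carries N-glycosylation sites so blocking glycosylation raises the light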
Vif inh: blocks HIV Vif function; HEK293T cells, Vif self-association by quenched fluorescence, imaging, 24 h; inhibition, % at 7.49 µM; 340,000 tested, 0.35% active; AID 602346; in the data active means inhibition above about 50%, passing the limit was not always enough
aDG glyco act: alpha-DG glycosylation activation | activation, % at 10 µM | AID 624168 | 360,000 tested, 0.22% active | Pro5-aDG cells, alpha-DG glycosylation AlphaScreen (IIH6); 0% Pro5, 100% B10-LARGE cell signal;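 active means activation of at least 8% versus controls, or a plate z-score of at least 8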;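 further: Pro5 are CHO cells carrying HIG-tagged alpha-DG that lacks glycosylation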
UCH37 DUB inh: human UCH37 deubiquitinating enzyme inhibition; inhibition, % (concentration not given with the values); Q9Y5K5; 330,000 tested, 0.33% active; purified proteasome/UCH37, Ub-AMC cleavage fluorescence;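 active means mean inhibition over replicate wells above about 20%, limit read from the data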
Target sequence (Q9Y5K5 whole entry, looked up): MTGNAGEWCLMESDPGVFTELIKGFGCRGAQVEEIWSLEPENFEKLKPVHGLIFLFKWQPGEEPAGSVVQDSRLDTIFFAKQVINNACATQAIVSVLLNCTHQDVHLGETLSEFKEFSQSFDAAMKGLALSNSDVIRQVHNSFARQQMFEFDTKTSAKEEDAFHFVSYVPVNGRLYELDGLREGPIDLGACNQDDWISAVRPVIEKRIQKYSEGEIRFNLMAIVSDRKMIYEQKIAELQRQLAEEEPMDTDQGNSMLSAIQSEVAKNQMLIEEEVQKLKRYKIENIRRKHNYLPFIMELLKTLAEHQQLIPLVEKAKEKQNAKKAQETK
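Test system – human UCH37 enzyme supplied as purified proteasome complex · Incubation – 30 min preincubation with enzyme, 25 min cleavage at room temperature · Detection – AMC fluorescence from Ub-AMC cleavage, excitation 355 nm, emission 460 nm · Benchmarks – no-proteasome wells (full inhibition) and compound-free wells (no inhibition)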
MsrA act: bovine methionine sulfoxide reductase A activation | 360,000 tested, 0.3% active | purified bovine MsrA, absorbance read-out | activation, % at 10.6 µM; in the data active means activation above about 7.5%
aDG glyco conf: alpha-DG glycosylation activation, confirmation. shares compounds with aDG glyco act. activation, % at 10 µM (by protocol). 600 tested, 17% active. Pro5-aDG cells, IIH6 AlphaLISA; scaled to LARGE-overexpressing B10 cells as 100%;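 active means activation of at least 7% in one or more replicates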;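 further: cells exposed to compound for two days before detection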
Hits are given with their value; – = inactive; ? = inconclusive; · = not tested or not shown.

SMILES	MsrA inhibitor	Glyco luc inh	Vif inh	aDG glyco act	UCH37 DUB inh	MsrA act	aDG glyco conf
Cc1ccc(NS(=O)(=O)c2ccc(C(=O)NC3CCN(Cc4ccccc4)CC3)cc2)cc1	–	–	–	13.4	–	–	4.8
Cc1ccc(C(=O)C[n+]2cccc3ccccc32)cc1	–	–	–	–	–	–	·
O=C(CNC(=O)c1ccccc1F)NCc1ccncc1	–	–	–	5.9	–	–	–
COC(=O)c1ccc(COc2ccc(C)cc2[N+](=O)[O-])o1	–	–	–	–	–	–	·
CC(=NNc1nc(-c2ccccc2)cc(-c2ccc(F)cc2)n1)c1cccc(N)c1	·	·	·	·	–	·	·
O=C(Cc1ccccc1)NN=Cc1ccc(-c2ccc([N+](=O)[O-])cc2)o1	·	·	·	·	–	·	·
CN1CCc2c1nc1ccccc1c2N (tested in a mixture with another compound)	–	–	–	–	–	–	·
CC/C(=N\NC(=O)C1CCCC1)c1ccc(Br)cc1	–	–	–	8.8	·	–	–
COc1cccc(/C=C2\SC(=O)N(CCC(=O)NC3CCS(=O)(=O)C3)C2=O)c1 (configuration not stated)	–	–	–	–	–	–	·
CN(CC(=O)Nc1ccccc1C(=O)NC1CC1)Cc1ccco1	–	–	·	4.2	–	–	–
O/N=C/c1ccc2cccc(OCc3ccccc3)c2n1	–	–	–	–	·	–	·
NC(=NN=Cc1ccc(O)cc1)c1nonc1N	·	·	·	·	–	·	·
Cc1cc2nc(-c3ccc(SCC(=O)Nc4ccc(S(=O)(=O)NC5CC5)cc4)nc3)[nH]c2cc1C	–	–	·	–	–	–	·
CS(=O)(=O)c1ccc(Nc2nc(C(N)Cc3ccc(Cl)cc3)cs2)cc1 (configuration not stated)	–	–	–	24.4	·	–	11.1
N#C/C(=C\c1ccc(N2CCCCC2)o1)C(=O)Nc1cccc(Br)c1	–	–	–	–	–	–	·
O=C1[C@H]2[C@@H](c3ccc(F)cc3)N3C(=O)N(c4cccc(Cl)c4)C(=O)[C@@]3(Cc3ccc(Cl)cc3)[C@H]2C(=O)N1C1CCCCC1	–	–	–	–	–	–	·
C=CCNC(=S)NNC(=O)CCC(O)CCCCC (configuration not stated)	–	–	–	8.4	–	–	–
CC(C)C[C@H]1CN([C@@H](Cc2ccccc2)CN2CCC[C@H]2CN2C(=O)C(=O)NC[C@@H]2Cc2ccc(O)cc2)C(=O)C(=O)N1CC1CCCCC1	–	·	·	–	·	–	·
Cn1c2ccccc2c2ccc3c(c21)C(=O)C=CC3=O	–	?	–	–	·	–	·
O=C(CSc1ccc(Cl)cc1)NN=Cc1ccc([N+](=O)[O-])o1	·	·	·	·	–	·	·
Cc1ccc(CNC(=O)CN(C(=O)C2(C)CC(=O)N=C3C=CC=CN32)c2cccc(C)c2C)cc1 (configuration not stated)	–	–	–	2.6	–	–	–
Cc1nnc(SCC(=O)NC2CCCc3ccccc32)n1-c1ccccc1 (configuration not stated)	–	–	–	7.0	–	–	–
c1csc(Cn2nnnc2CN2CCN(c3nc4ccccc4s3)CC2)c1	–	–	–	6.0	–	–	2.8
COc1ccc(-c2nnc(SCC(=O)N3CCCC3)o2)cc1OC	·	·	·	·	–	·	·
O=[N+]([O-])c1ccc(NCCNS(=O)(=O)c2ccccc2)cc1	–	–	–	–	–	–	·
SMILES	MsrA inhibitor	Glyco luc inh	Vif inh	aDG glyco act	UCH37 DUB inh	MsrA act	aDG glyco conf
CC(C)n1cc(CN2CCCC(C(=O)Nc3cccc(-c4cc5ccccc5[nH]4)c3)C2)cn1 (configuration not stated)	–	–	–	8.8	·	–	5.3
COC(=O)c1ccc(-n2c(C)cc(-c3csc(NC(=O)c4ccc(S(=O)(=O)N(C)C)cc4)n3)c2C)cc1	–	–	–	10.7	–	–	–
Cl/C(C=NN1CCN(c2ccccn2)CC1)=C\c1ccccc1	·	·	·	·	–	·	·
CC(=O)Nc1ccc(NC(=O)CSCCc2ccccn2)cc1	–	–	–	4.5	–	–	–
O=C1/C(=C/c2ccc([N+](=O)[O-])cc2)CCc2ccccc21	·	·	·	·	–	·	·
CSc1nsc(NN=Cc2ccc3c(c2)OCO3)c1C#N	·	·	·	·	–	·	·
Nc1nc(-c2ccccn2)nc(N)c1Cc1c(F)cccc1Cl	–	–	–	8.0	–	–	–
COc1ccc(CC(=O)NCC(=O)NN=Cc2sccc2C)cc1	·	·	·	·	–	·	·
CCOc1cccc(-c2cc(N3CCN(CCO)CC3)n3nccc3n2)c1	–	–	–	6.0	·	–	–
N/C(=N\OC(=O)Nc1ccccc1)c1ncc([N+](=O)[O-])s1	–	–	–	2.8	·	–	3.3
CC(=NNC(=O)c1nnn(-c2nonc2N)c1CSc1ccc(Cl)cc1)c1cccnc1	·	·	·	·	–	·	·
CCCCc1c(-c2ccc(OC)c(OC)c2)ncn1CCc1ccccc1OC	–	·	·	14.1	·	–	–
Cc1cc(-c2csc(NC(=O)c3cccc(S(=O)(=O)N(C)C)c3)n2)c(C)n1-c1ccccc1	–	–	–	10.8	–	–	–
COc1cccc(CN(C)C(=O)c2cccc(S(=O)(=O)N3CCN(c4ccc(F)cc4)CC3)c2)c1OC	–	–	–	3.5	–	–	–
CCc1ccccc1NC(=O)CSc1nc2ccccc2nc1N1CCOCC1	–	–	·	12.9	–	–	–
O=C(/C=C/c1ccc(Cl)c(Cl)c1)Nc1cccnc1	–	–	–	3.1	–	–	–
COc1ccc(-n2c(=O)c3ccccc3n(Cc3ccccc3F)c2=O)cc1OC	–	–	–	1.8	–	–	–
C[C@H]1CN([C@@H](C)CO)S(=O)(=O)c2ccc(Br)cc2O[C@H]1CN(C)C(=O)CN(C)C	–	–	–	10.3	·	–	–
Cc1nc2sccn2c(=O)c1S(=O)(=O)NCc1ccccc1Cl	–	–	–	10.1	–	–	–
CC(Oc1cccc(Cl)c1)C(=O)Nc1ccc(S(=O)(=O)N(C)C2CCN(C)CC2)cc1 (configuration not stated)	–	–	–	5.7	–	–	5.3
O=C(CSc1nnc(NC(=O)c2ccco2)s1)Nc1ccccc1Br	–	–	–	2.2	–	–	–
CNC(=O)c1ccc(Nc2nc(-c3ccccc3)nc3ccccc23)cc1	–	–	–	–	–	–	·
O=C(NN=Cc1ccc(F)cc1)c1ccccc1	·	·	·	·	–	·	·
CC(=O)c1c(C)[nH]c(C(=O)OCc2ccc(Br)cc2)c1C	–	–	–	9.0	–	–	–
CCOC(=O)N=Nc1c(O)n(CC(=O)OC)c2ccccc12	–	–	–	–	–	–	·
CCCCc1c(-c2ccccc2OC)ncn1Cc1cccc(-c2ccccc2)c1	–	·	·	10.6	·	–	–
C#Cc1cccc(NC(=O)CSc2nnc(-c3ccc(C(F)(F)F)cn3)o2)c1	–	–	–	3.5	–	–	–
